Arrestin-AP2 inh: human beta-arrestin and AP2 interaction inhibition; FITC-arrestin peptide / GST-AP2 beads, flow cytometry; AP2 beta2 appendage carries R879A mutation; inhibition, % at 10 µM; 340,000 compounds, 0.31% hits; AID 504490;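 active = inhibition above a set limit, near 3 SD of compounds lacking own fluorescence, cut at about 54% in these data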
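System: GST-AP2 R879A glutathione beads | Also added: FITC-arrestin peptide, 50 nM | Times: 12 min plus 1 h, RT | Signal: Bead flow cytometry, FITC channel | Buffer or medium: PBS with 0.05% Tween 20 and 0.1% BSA | Read-out basis: Percent drop in bead-associated FITC signal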
Avidin fluor: compound fluoresces at 488/530 nm on avidin beads | compound fluorescence 488/530 nm, flow cytometry; active compounds read high | fluorescence (KMESF) at 10 µM | 220,000 compounds, 0.38% hits; in the data active = fluorescence above about 47
DSG3 Ab inh: human desmoglein-3 autoantibody binding inhibition | binding (percent of control), % at 10 µM | P32926 | DSG3-coupled beads, scFv-anti-DSG3-GFP binding, flow cytometry; active compounds read low | 310,000 compounds, 0.48% hits;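 active = binding more than 3 SD below its plate's average and above zero; inconclusive = below that plate limit but binding exactly zero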;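 also: hits lower antibody fragment binding to DSG3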
Target sequence (P32926 whole entry, looked up, the tested form may be a part): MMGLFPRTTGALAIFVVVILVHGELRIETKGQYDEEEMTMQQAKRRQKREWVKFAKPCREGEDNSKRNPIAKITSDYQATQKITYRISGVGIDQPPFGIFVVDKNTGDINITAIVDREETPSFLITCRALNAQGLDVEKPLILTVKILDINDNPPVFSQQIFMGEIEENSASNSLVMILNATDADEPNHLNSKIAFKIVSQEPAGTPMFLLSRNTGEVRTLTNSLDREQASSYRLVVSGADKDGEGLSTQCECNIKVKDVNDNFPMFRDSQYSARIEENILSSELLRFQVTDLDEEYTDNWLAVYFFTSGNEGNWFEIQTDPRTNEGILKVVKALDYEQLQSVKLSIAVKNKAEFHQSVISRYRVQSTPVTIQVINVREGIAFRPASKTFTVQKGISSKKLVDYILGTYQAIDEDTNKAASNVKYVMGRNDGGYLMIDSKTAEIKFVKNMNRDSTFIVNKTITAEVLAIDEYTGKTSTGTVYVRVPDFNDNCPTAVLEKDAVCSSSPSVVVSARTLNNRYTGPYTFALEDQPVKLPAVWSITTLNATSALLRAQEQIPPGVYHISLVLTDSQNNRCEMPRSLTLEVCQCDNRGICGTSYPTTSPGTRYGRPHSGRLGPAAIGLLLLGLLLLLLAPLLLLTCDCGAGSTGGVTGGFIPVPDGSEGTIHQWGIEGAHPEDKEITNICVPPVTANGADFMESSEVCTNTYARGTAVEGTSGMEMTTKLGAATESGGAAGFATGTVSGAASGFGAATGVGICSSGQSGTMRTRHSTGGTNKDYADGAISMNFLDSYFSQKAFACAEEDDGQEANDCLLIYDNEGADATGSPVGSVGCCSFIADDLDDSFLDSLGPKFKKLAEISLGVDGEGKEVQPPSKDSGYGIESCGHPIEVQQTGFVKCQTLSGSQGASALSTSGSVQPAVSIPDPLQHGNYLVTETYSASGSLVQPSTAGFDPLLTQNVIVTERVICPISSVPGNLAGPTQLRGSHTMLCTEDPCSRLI
GSH bead fluor: compound fluoresces at 488/530 nm on GSH beads | AID 1776 | 190,000 compounds, 0.25% hits | GSH beads flow cytometry, compound fluorescence 488/530 nm; active compounds read high | fluorescence (KMESF) at 10 µM; in the data active = fluorescence above about 89;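 also: glutathione beads carrying GST-tagged Bcl family fusion proteins plus one bare bead set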
Numbers stand for hits; – = inactive; ? = inconclusive; · = no result given. Sampled rows, rich in hits. Any-hit rate of the full collection: about 1.1%.

SMILES | Arrestin-AP2 inh | Avidin fluor | DSG3 Ab inh | GSH bead fluor
COc1ccc(C(CC(=O)NCc2ccco2)c2ccc(F)cc2)cc1 (stereo not given) | – | – | 31 | –
CCCCSc1ncc(C(=O)OCC)c(N)n1 | – | – | – | 129
CC1CN(C(=O)COC(=O)c2ccc(Cl)nc2)CC(C)O1 (stereo not given) | – | – | – | –
COc1ccc(OC2C(=O)N(Cc3ccc(F)cc3)C2c2ccc(OC)c(OC)c2)cc1 (stereo not given) | – | – | – | –
COc1ccc2ccccc2c1CN1CCN(Cc2ccccc2)CC1 | – | – | – | –
O=C(COC(=O)c1ccccc1Oc1ccccc1)NCc1ccco1 | – | – | – | 263
Brc1ccccc1-c1nnc(CSc2nnc3sc4ccccc4n23)o1 | – | – | · | 257
O=C(COC(=O)c1ccccc1)NCc1ccco1 | – | – | – | –
O=C(CC12CC3CC(CC(C3)C1)C2)Nc1c(F)cccc1F | – | · | – | ·
CCN1CCCC1CNC(=O)C(=O)NC (stereo not given) | – | – | – | –
COc1ccccc1NS(=O)(=O)c1cccc(NC(=O)Nc2ccccc2)c1 | – | – | – | –
CSc1nc(SCC(=O)O)c2sc3nc(-c4ccccc4)c4c(c3c2n1)CCC4 | – | – | 66 | ·
COc1ccc(SCCN2CC[C@@H](C(C)(C)C)CCC2=O)cc1 | – | · | – | ·
O=S(=O)(Cc1ccc(Cl)cc1)N1CCN(Cc2ccc3c(c2)OCO3)CC1 | – | – | – | ·
Cc1cc(F)cc(C)c1Cn1cnc2c(cnn2C(C)(C)C)c1=O | – | · | – | ·
CCOc1cc(-c2nnc(-c3ccco3)o2)cc(OCC)c1OCC | – | 194 | – | –
CCC(=O)N1CCc2cc(S(=O)(=O)N(C)c3ccc(Br)cc3)ccc21 | – | · | 72.8 | ·
O=C(Nc1ccccc1)c1sc(N2CCOCC2)nc1-c1ccccc1 | – | – | · | –
Cc1cc(C(=O)N2CCN(C(c3ccccc3)c3ccccc3)CC2)no1 | – | 52 | – | –
Cn1c(Cc2ccccc2)nnc1SCC(=O)Nc1ccc2c(c1)OCCO2 | – | – | – | 255
CN1CCN(c2ccc(Cl)cc2NC(=O)c2nn(-c3ccccc3)c(=O)c3ccccc23)CC1 | – | – | · | 92
COc1ccc(OC)c(-c2c3cc(O)c(=O)cc-3oc3cc(O)c(O)cc23)c1 | – | – | – | 274
O=C(CCCN1CCC(O)(c2ccc(Cl)cc2)CC1)c1ccc(F)cc1 | – | – | 53 | –
CCOC(=O)c1cc(-c2cccs2)nc2c1c(C)nn2-c1ccccn1 | – | – | – | –
CCCOc1ccc(-c2nnn(CC(=O)N3CCCCC3)n2)cc1 | – | – | 87.8 | ·
SMILES | Arrestin-AP2 inh | Avidin fluor | DSG3 Ab inh | GSH bead fluor
Cc1ccc(Cl)cc1N1CCN(C(=O)Cc2c(C(=O)O)[nH]c3ccc(Cl)cc23)CC1 | – | – | 23 | –
CCN(CC)S(=O)(=O)c1ccc(N/N=C/c2ccc(OC)c(OC)c2OC)nc1 | – | – | – | –
O=C(COc1ccccc1)Nc1ccc(S(=O)(=O)Nc2ccccn2)cc1 | – | · | · | ·
CCOC(=O)C(C#N)C(=N)C1C(=O)OC2CCCCC21 (stereo not given) | · | · | – | ·
c1ccc(Nc2nc(-c3ccncc3)nc3ccccc23)cc1 | – | – | – | –
CCn1nnc(NC(=O)c2cccnc2Cl)n1 | – | – | ? | 259
CCCNC(=O)CN1C(=O)c2ccccc2Sc2ncccc21 | – | · | – | ·
CC(=O)Nc1ccccc1-c1nc2ccc(C(=O)N3CCN(c4cc(C)ccc4C)CC3)cc2[nH]c1=O | – | 78 | – | –
Cc1nn(-c2ccccc2)c2nc(-c3cccs3)cc(C(=O)NN)c12 | – | 82 | – | –
Cc1cc(C(=O)NCC(=O)OC(C(=O)Nc2cc(C(F)(F)F)ccc2Cl)c2ccccc2)ccc1[N+](=O)[O-] (stereo not given) | – | – | – | 257
C=C(C)C(=O)Nc1cccc(C2=NOC3(C2)C[C@@H](C(N)=O)N(C(=O)c2cc([N+](=O)[O-])cc([N+](=O)[O-])c2)C3)c1 (stereo not given in full) | – | – | – | ·
O=C1CC2(CCN(C(=O)c3cccc(F)c3)CC2)Oc2ccccc21 | – | · | – | ·
CC(C)CC(NC(=O)C1CCC(=O)N1)C(=O)NC(CC(C)C)C(=O)N1CCCC1C(N)=O (stereo not given) | – | · | – | ·
COc1ccccc1-c1nc(C(=O)NCC2CCCO2)cc2c1[nH]c1ccccc12 (stereo not given) | – | · | 77 | ·
CCOc1cc(/C=N\NC(=O)c2ccc(C)nc2)ccc1OC(=O)c1ccc(F)cc1 | – | · | 65.7 | ·
CN(C)S(=O)(=O)c1ccc(N2CCOCC2)c(C(=O)NCc2ccc3c(c2)OCO3)c1 | – | · | · | ·
O=C(Cn1cnc2ccccc21)OCC(=O)N1CCc2ccccc2C1 | – | 52 | – | –
O=C(CN1CCN(Cc2ccccc2)CC1)Nc1ccccc1-c1ccccc1 | – | – | – | –
Cc1ccnc2nc(C(=O)Nc3nccs3)nn12 | – | – | – | 253
Cc1cccc(-n2nc3c(c2NC(=O)c2ccco2)CSC3)c1C | – | – | 87 | –
Oc1ccc(/C=N/NC(=S)Nc2cccnc2)c(O)c1O | – | – | 53 | ·
CCCC(=O)OC(C(=O)Nc1cc(C(F)(F)F)ccc1Cl)c1ccccc1 (stereo not given) | – | – | – | –
Cc1cccc(-n2nc3c(c2NC(=O)c2ccco2)CS(=O)C3)c1C (stereo not given) | – | – | – | –
Cc1c(Br)cnn1C(C)C(=O)N1CCN(c2ccccc2F)CC1 (stereo not given) | – | · | · | ·
CCC1(C)NC(=O)N(CC(=O)Nc2sc3c(c2C(N)=O)CCC3)C1=O (stereo not given) | – | – | · | 222
SMILES | Arrestin-AP2 inh | Avidin fluor | DSG3 Ab inh | GSH bead fluor
Cc1nc([N+](=O)[O-])c(Br)n1CC(=O)c1ccc2ccccc2c1 | – | 50 | – | –
O=C(Nc1cc(S(=O)(=O)N2CCCCCC2)ccc1OCC(F)(F)F)c1cnccn1 | – | · | – | ·
COc1ccccc1CC(=O)Nc1ccc(S(=O)(=O)N2CCOCC2)cc1 | – | · | · | ·
Cc1cccc(OCc2nnc(SCC(=O)NCCc3ccccc3)o2)c1 | – | – | – | 243
CN1CCCC(OC(=O)c2cc(Br)ccc2Cl)C1 (stereo not given) | – | – | – | –
CCc1cccc2[nH]c3cc([N+](=O)[O-])ccc3c12 | – | – | – | ·
COc1ccc(Cl)cc1NC(=O)C1COc2ccccc2O1 (stereo not given) | – | – | – | –
CS/C(N)=N/S(=O)(=O)c1ccc(NC(C)=O)cc1 | – | 75 | – | ·
CC(NC(=O)C12CC3(C)CC(C)(CC(C)(C3)C1)C2)C(=O)O (stereo not given) | – | – | – | –
Cc1ccc(Cl)cc1N1CCN(C(=O)Cc2c(C(=O)O)[nH]c3ccccc23)CC1 | – | – | – | –
Cc1cc2ncn(C(=O)N3CCCCCC3)c2cc1C | – | – | – | 97
Cc1ccc(CSCCC(=O)NCCc2ccc(Cl)cc2)cc1 | – | 121 | – | –
Cc1sc2ncn(CC(=O)Nc3c(F)cccc3F)c(=O)c2c1S(=O)(=O)N1CCC(C)CC1 | – | – | 55 | –
Cn1c(C(=O)OCC(=O)NCc2cccs2)cc2sccc21 | – | – | 40 | –
C/C(=N\OC(=O)c1cccc(C)c1)c1sc(-c2ccccc2)nc1C | – | – | -28 | –

Bioassay records: PubChem, NMMLSC
